From ChEMBL document CHEMBL3045504, “Activity of 1,4-benzoquinones against formosan subterranean termites (Coptotermes formosanus)” (2008)

Columns and labels:
Type in all cases: functional
[1] = tested on: Coptotermes formosanus; experiment: Termiticidal activity against Coptotermes formosanus placed on 0.001 % wt/wt compound treated filter paper assessed as termite mortality measured 17 days post compound exposure
Procedure, shortened: (§1)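 Treated filter paper disks moistened with 100 µL water; 20 C. formosanus workers (third instar or greater) plus 1 soldier per dish from field colonies kept on spruce, ca. 100% RH, 26.6 °C. Daily mortality scored for 3 weeks; cumulative percent mortality from four replicates, each a different colony; water-only controls; ANOVA, protected Fisher LSD (P < 0.05) after arcsine square-root transform.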

[2] = tested on: Coptotermes formosanus; experiment: Termiticidal activity against Coptotermes formosanus placed on 0.01 % wt/wt compound treated filter paper assessed as termite mortality measured 17 days post compound exposure; procedure, shortened: as §1
[3] = tested on: Coptotermes formosanus; experiment: Termiticidal activity against Coptotermes formosanus placed on 0.05 % wt/wt compound treated filter paper assessed as termite mortality measured 17 days post compound exposure; procedure, shortened: as §1
[4] = tested on: Coptotermes formosanus; experiment: Termiticidal activity against Coptotermes formosanus placed on 0.1 % wt/wt compound treated filter paper assessed as termite mortality measured 17 days post compound exposure; procedure, shortened: as §1
[5] = tested on: Coptotermes formosanus; experiment: Termiticidal activity against Coptotermes formosanus placed on 0.5 % wt/wt compound treated filter paper assessed as termite mortality measured 17 days post compound exposure; procedure, shortened: as §1
[6] = tested on: Coptotermes formosanus; experiment: Termiticidal activity against Coptotermes formosanus placed on 0.001 % wt/wt compound treated filter paper assessed as termite mortality measured 13 days post compound exposure; procedure, shortened: as §1
[7] = tested on: Coptotermes formosanus; experiment: Termiticidal activity against Coptotermes formosanus placed on 0.01 % wt/wt compound treated filter paper assessed as termite mortality measured 13 days post compound exposure; procedure, shortened: as §1
[8] = tested on: Coptotermes formosanus; experiment: Termiticidal activity against Coptotermes formosanus placed on 0.05 % wt/wt compound treated filter paper assessed as termite mortality measured 13 days post compound exposure; procedure, shortened: as §1
[9] = tested on: Coptotermes formosanus; experiment: Termiticidal activity against Coptotermes formosanus placed on 0.1 % wt/wt compound treated filter paper assessed as termite mortality measured 13 days post compound exposure; procedure, shortened: as §1
[10] = tested on: Coptotermes formosanus; experiment: Termiticidal activity against Coptotermes formosanus placed on 0.5 % wt/wt compound treated filter paper assessed as termite mortality measured 13 days post compound exposure; procedure, shortened: as §1
[11] = tested on: Coptotermes formosanus; experiment: Termiticidal activity against Coptotermes formosanus placed on 0.001 % wt/wt compound treated filter paper assessed as termite mortality measured 11 days post compound exposure; procedure, shortened: as §1
[12] = tested on: Coptotermes formosanus; experiment: Termiticidal activity against Coptotermes formosanus placed on 0.01 % wt/wt compound treated filter paper assessed as termite mortality measured 11 days post compound exposure; procedure, shortened: as §1
[13] = tested on: Coptotermes formosanus; experiment: Termiticidal activity against Coptotermes formosanus placed on 0.05 % wt/wt compound treated filter paper assessed as termite mortality measured 11 days post compound exposure; procedure, shortened: as §1
[14] = tested on: Coptotermes formosanus; experiment: Termiticidal activity against Coptotermes formosanus placed on 0.1 % wt/wt compound treated filter paper assessed as termite mortality measured 11 days post compound exposure; procedure, shortened: as §1
[15] = tested on: Coptotermes formosanus; experiment: Termiticidal activity against Coptotermes formosanus placed on 0.001 % wt/wt compound treated filter paper assessed as termite mortality measured 9 days post compound exposure; procedure, shortened: as §1
[16] = tested on: Coptotermes formosanus; experiment: Termiticidal activity against Coptotermes formosanus placed on 0.01 % wt/wt compound treated filter paper assessed as termite mortality measured 9 days post compound exposure; procedure, shortened: as §1
[17] = tested on: Coptotermes formosanus; experiment: Termiticidal activity against Coptotermes formosanus placed on 0.05 % wt/wt compound treated filter paper assessed as termite mortality measured 9 days post compound exposure; procedure, shortened: as §1
[18] = tested on: Coptotermes formosanus; experiment: Termiticidal activity against Coptotermes formosanus placed on 0.1 % wt/wt compound treated filter paper assessed as termite mortality measured 9 days post compound exposure; procedure, shortened: as §1
[19] = tested on: Coptotermes formosanus; experiment: Termiticidal activity against Coptotermes formosanus placed on 0.5 % wt/wt compound treated filter paper assessed as termite mortality measured 9 days post compound exposure; procedure, shortened: as §1
[20] = tested on: Coptotermes formosanus; experiment: Termiticidal activity against Coptotermes formosanus placed on 0.001 % wt/wt compound treated filter paper assessed as termite mortality measured 6 days post compound exposure; procedure, shortened: as §1
[21] = tested on: Coptotermes formosanus; experiment: Termiticidal activity against Coptotermes formosanus placed on 0.01 % wt/wt compound treated filter paper assessed as termite mortality measured 6 days post compound exposure; procedure, shortened: as §1
[22] = tested on: Coptotermes formosanus; experiment: Termiticidal activity against Coptotermes formosanus placed on 0.05 % wt/wt compound treated filter paper assessed as termite mortality measured 6 days post compound exposure; procedure, shortened: as §1
[23] = tested on: Coptotermes formosanus; experiment: Termiticidal activity against Coptotermes formosanus placed on 0.1 % wt/wt compound treated filter paper assessed as termite mortality measured 6 days post compound exposure; procedure, shortened: as §1
[24] = tested on: Coptotermes formosanus; experiment: Termiticidal activity against Coptotermes formosanus placed on 0.5 % wt/wt compound treated filter paper assessed as termite mortality measured 6 days post compound exposure; procedure, shortened: as §1
[25] = tested on: Coptotermes formosanus; experiment: Termiticidal activity against Coptotermes formosanus placed on 1 % wt/wt compound treated filter paper assessed as termite mortality measured 21 days post compound exposure
[26] = tested on: Coptotermes formosanus; experiment: Termiticidal activity against Coptotermes formosanus placed on 1 % wt/wt compound treated filter paper assessed as termite mortality measured 11 days post compound exposure
[27] = tested on: Coptotermes formosanus; experiment: Termiticidal activity against Coptotermes formosanus placed on 1 % wt/wt compound treated filter paper assessed as termite mortality measured 3 days post compound exposure
[28] = tested on: Coptotermes formosanus; experiment: Termiticidal activity against Coptotermes formosanus placed on 0.5 % wt/wt compound treated filter paper assessed as termite mortality measured 21 days post compound exposure; procedure, shortened: as §1
[29] = tested on: Coptotermes formosanus; experiment: Termiticidal activity against Coptotermes formosanus placed on 0.5 % wt/wt compound treated filter paper assessed as termite mortality measured 11 days post compound exposure; procedure, shortened: as §1
[30] = tested on: Coptotermes formosanus; experiment: Antifeedant activity against Coptotermes formosanus placed on 1 % wt/wt compound treated filter paper assessed as filter paper consumption measured 21 days post compound exposure (reference value: 15.9 +/- 10.4 mg)
[31] = tested on: Coptotermes formosanus; experiment: Termiticidal activity against Coptotermes formosanus placed on 0.001 % wt/wt compound treated filter paper assessed as termite mortality measured 21 days post compound exposure; procedure, shortened: as §1
[32] = tested on: Coptotermes formosanus; experiment: Termiticidal activity against Coptotermes formosanus placed on 0.01 % wt/wt compound treated filter paper assessed as termite mortality measured 21 days post compound exposure; procedure, shortened: as §1
[33] = tested on: Coptotermes formosanus; experiment: Termiticidal activity against Coptotermes formosanus placed on 0.05 % wt/wt compound treated filter paper assessed as termite mortality measured 21 days post compound exposure; procedure, shortened: as §1
[34] = tested on: Coptotermes formosanus; experiment: Termiticidal activity against Coptotermes formosanus placed on 0.1 % wt/wt compound treated filter paper assessed as termite mortality measured 21 days post compound exposure; procedure, shortened: as §1
[35] = tested on: Coptotermes formosanus; experiment: Antifeedant activity against Coptotermes formosanus placed on 0.001 % wt/wt compound treated filter paper assessed as filter paper consumption measured 21 days post compound exposure (reference value: 113.2 +/- 11.9 mg)
[36] = tested on: Coptotermes formosanus; experiment: Antifeedant activity against Coptotermes formosanus placed on 0.01 % wt/wt compound treated filter paper assessed as filter paper consumption measured 21 days post compound exposure (reference value: 113.2 +/- 11.9 mg)
[37] = tested on: Coptotermes formosanus; experiment: Antifeedant activity against Coptotermes formosanus placed on 0.05 % wt/wt compound treated filter paper assessed as filter paper consumption measured 21 days post compound exposure (reference value: 113.2 +/- 11.9 mg)
[38] = tested on: Coptotermes formosanus; experiment: Antifeedant activity against Coptotermes formosanus placed on 0.1 % wt/wt compound treated filter paper assessed as filter paper consumption measured 21 days post compound exposure (reference value: 113.2 +/- 11.9 mg)
[39] = tested on: Coptotermes formosanus; experiment: Antifeedant activity against Coptotermes formosanus placed on 0.5 % wt/wt compound treated filter paper assessed as filter paper consumption measured 21 days post compound exposure (reference value: 113.2 +/- 11.9 mg)
[40] = tested on: Coptotermes formosanus; experiment: Termiticidal activity against Coptotermes formosanus placed on 0.5 % wt/wt compound treated filter paper assessed as termite mortality measured 3 days post compound exposure; procedure, shortened: as §1
[41] = tested on: Coptotermes formosanus; experiment: Antifeedant activity against Coptotermes formosanus placed on 0.5 % wt/wt compound treated filter paper assessed as filter paper consumption measured 21 days post compound exposure (reference value: 23.6 +/- 13.6 mg)
[42] = tested on: Coptotermes formosanus; experiment: Antifeedant activity against Coptotermes formosanus placed on 0.001 % wt/wt compound treated filter paper assessed as filter paper consumption measured 21 days post compound exposure (reference value: 23.6 +/- 13.6 mg)
[43] = tested on: Coptotermes formosanus; experiment: Antifeedant activity against Coptotermes formosanus placed on 0.01 % wt/wt compound treated filter paper assessed as filter paper consumption measured 21 days post compound exposure (reference value: 23.6 +/- 13.6 mg)
[44] = tested on: Coptotermes formosanus; experiment: Antifeedant activity against Coptotermes formosanus placed on 0.05 % wt/wt compound treated filter paper assessed as filter paper consumption measured 21 days post compound exposure (reference value: 23.6 +/- 13.6 mg)
[45] = tested on: Coptotermes formosanus; experiment: Antifeedant activity against Coptotermes formosanus placed on 0.1 % wt/wt compound treated filter paper assessed as filter paper consumption measured 21 days post compound exposure (reference value: 23.6 +/- 13.6 mg)

## COC1=C(OC)C(=O)C(C)=C(C)C1=O [Aurantiogliocladin]
[1]
  mortality: 0%
[2]
  mortality: 0%
[3]
  mortality: 0%
[4]
  mortality: 0%
[5]
  mortality: 0%
[6]
  mortality: 0%
[7]
  mortality: 0%
[8]
  mortality: 0%
[9]
  mortality: 0%
[10]
  mortality: 0%
[11]
  mortality: 0%
[12]
  mortality: 0%
[13]
  mortality: 0%
[14]
  mortality: 0%
[15]
  mortality: 0%
[16]
  mortality: 0%
[17]
  mortality: 0%
[18]
  mortality: 0%
[19]
  mortality: 0%
[20]
  mortality: 0%
[21]
  mortality: 0%
[22]
  mortality: 0%
[23]
  mortality: 0%
[24]
  mortality: 0%
[25]
  mortality: 100%
[26]
  mortality: 100%
[27]
  mortality: 100%
[28]
  mortality: 0%
[29]
  mortality: 0%
[30]
  Activity: 0.1 mg
[31]
  mortality: 0%
[32]
  mortality: 1.7%
[33]
  mortality: 5%
[34]
  mortality: 0%
[35]
  Activity: 136.2 mg
[36]
  Activity: 86.6 mg
[37]
  Activity: 48.6 mg
[38]
  Activity: 107.7 mg
[39]
  Activity: 52.4 mg

## CC1=C(C)C(=O)C(Cl)=C(Cl)C1=O
[1]
  mortality: 26.3%
[2]
  mortality: 10%
[3]
  mortality: 5%
[4]
  mortality: 60%
[5]
  mortality: 100%
[6]
  mortality: 26.3%
[7]
  mortality: 7.5%
[8]
  mortality: 5%
[9]
  mortality: 41.3%
[10]
  mortality: 100%
[11]
  mortality: 6.8%
[12]
  mortality: 3.8%
[13]
  mortality: 3.4%
[14]
  mortality: 30.4%
[15]
  mortality: 2.5%
[16]
  mortality: 3.8%
[17]
  mortality: 1.3%
[18]
  mortality: 26.3%
[19]
  mortality: 100%
[20]
  mortality: 1.3%
[21]
  mortality: 3.8%
[22]
  mortality: 0%
[23]
  mortality: 1.3%
[24]
  mortality: 100%
[40]
  mortality: 100%
[28]
  mortality: 100%
[29]
  mortality: 100%
[41]
  Activity: 3.2 mg
[31]
  mortality: 27.5%
[32]
  mortality: 10%
[33]
  mortality: 5%
[34]
  mortality: 68.8%
[42]
  Activity: 17.5 mg
[43]
  Activity: 25 mg
[44]
  Activity: 18.3 mg
[45]
  Activity: 13.1 mg
